# Yeast growth inh: yeast BB579 growth reduction in restrictive medium. AID 804. S. cerevisiae BB579 growth, OD615, 48 h. actives 0.51% (n = 140,000). inhibition, % at 10 µM;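 active means inhibition above a set limit, 3 SD over the mean compound inhibition, cut at about 44% in these data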
#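 Detection: OD615 turbidity measurement; Material: Saccharomyces cerevisiae DeaD strain BB579, replicative lifespan model yeast; Timing: 48 h exposure, 30 °C; Doses: single 10 µM dose; Medium: CSMM-D restrictive synthetic medium containing dextrose (glucose); Controls: amphotericin B at 10 µg/mL as positive control.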
# WT yeast gro inh: growth inhibition of WT yeast, mitochondrial fusion screen; inhibition, % at 10 µM; actives 2.1% (n = 190,000); mitochondrial fusion phenotypic screen, WT strain; in the data active means inhibition above about 58%; tested in S. cerevisiae
# RAM network inh: inhibitors of the yeast RAM network; S. cerevisiae dse1pr::URA3 reporter, 5-FOA growth OD615, 2 d; analog-sensitive cbk1-as2 kinase mutant strain; inhibition, % at 50 µM; actives 1.8% (n = 190,000);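 active means inhibition above a set limit, 3 SD over mean compound inhibition, cut at about 8.4% in these data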;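 further: 0% = DMSO-only wells with no growth and 100% = 10 µM 1-NA-PP1 full growth; inhibition rescues growth on 5-FOA so higher OD means more RAM inhibition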
# Yeast life ext: extends the lifespan of yeast. inhibition of the nicotinamide effect, % at 10 µM. actives 0.68% (n = 130,000). AID 775. S. cerevisiae growth with nicotinamide, OD615; deaD strain in restrictive glucose medium;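 active means inhibition above a set limit, placed 3 SD over the median of all compounds, cut at about 26% in these data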;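 further: 0% = nicotinamide-treated wells and 100% = cells grown without nicotinamide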
#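 assay system = DeaD-strain S. cerevisiae | buffer or medium = restrictive glucose medium | reagent = 1.5 mM nicotinamide | compound = 10 µM single point, 0.25% DMSO | incubation = 48 h compound exposure at 30 °C, humidified | signal = OD615 measurement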
# Numbers without * were called inactive; nt = no result given. Most compounds without a hit are left out; they make up all but 4.3% or so of the library.
SMILES,Yeast growth inh,WT yeast gro inh,RAM network inh,Yeast life ext
COc1ccc(OC(C)C(=O)N2CCCc3ccccc32)cc1 (centres undefined),nt,8,1,nt
O=C(CSc1ccc(Cl)cc1)Nc1ccccc1Oc1ccccc1,-14,-3,3,2
O=C(N/N=C/c1cc(Br)ccc1O)C(c1ccncc1)N1CCOCC1 (centres undefined),-6,-13,-1,35*
CCOc1ccc(-n2c(SCC(=O)Nc3cc(C)on3)nnc2-c2c[nH]c3ccccc23)cc1,-40,63*,8.6*,-13
O=C(OCc1ccc2c(c1)OCO2)c1cccc(S(=O)(=O)N2CCCCC2)c1,-27,22,8.6*,1
CCc1ccc(S(=O)(=O)NC(=S)Nc2ccccc2)cc1,nt,16,2,nt
CCCC1=NN(C(=O)C(=O)Nc2ccc(Br)cc2)C(O)(C(F)(F)F)C1 (centres undefined),nt,nt,3,nt
COc1ccc(NC(=S)Nc2cc(-c3ccccc3)[nH]n2)cc1Cl,-14,66*,2,-14
CN1CCN(CCCNC(=O)c2ccc(/C=C3\Sc4ccccc4N(Cc4ccc(F)cc4)C3=O)cc2)CC1,nt,9,-3,nt
Cc1ccc(C(=O)c2ccccc2C(=O)OCC(=O)Nc2cccc([N+](=O)[O-])c2)cc1,-28,5,6,-4
CC1(c2ccc(Cl)cc2Cl)OCC(Cn2ccnc2)O1 (centres undefined),-36,73*,2,9
CC(/C=N/n1c(-c2ccc(Cl)cc2)n[nH]c1=S)=C\c1ccco1,-11,72*,3,-5
O=C(N=Nc1c(O)[nH]c2ccccc12)c1ccco1,nt,13,1,nt
CC1=CCC[C@@H]2[C@@](C)(CC/C(C)=C/C(=O)O)[C@H](C)CC[C@@]12C,-46,73*,7,12
O=C(O)/C(=C\c1cccs1)c1ccccc1,nt,1,-1,nt
O=C(CNc1ccccc1)N/N=C/c1c[nH]c2ccccc12,-20,-1,0,-7
COc1cc(NC(=O)COC(=O)/C=C/c2ccccc2Cl)cc(OC)c1,-22,1,10*,0
Cc1cccc(C)c1NC(=O)COC(=O)CCC(=O)c1cccs1,nt,-7,1,nt
CCCc1cc(-c2n[nH]c(C)c2-c2ccc(C(=O)OCC)o2)c(O)cc1O,-23,9,9.6*,-7
O=C(COC(=O)/C=C/c1ccccc1)Nc1cccc(Oc2ccccc2)c1,-30,3,8.9*,1
CCCCC(SCC(=O)Nc1ccccc1)C(=O)O (centres undefined),-23,1,1,-12
O=C(ONC1=NCCCCC1)c1ccc(Cl)cc1,98*,8,-1,-20
COc1ccc(CCNC(=O)c2cc(-c3cc(Cl)cc(Cl)c3)oc2C)cc1,-76,20,8,4
CCn1c(/C=C/c2c[nH]c3ccccc23)nc2ccccc2c1=O,nt,4,6,nt
COc1ccc(S(=O)(=O)N/N=c2\oc3c(OC)cccc3cc2S(=O)(=O)c2ccc(C)cc2)cc1OC,nt,-11,11*,nt
SMILES,Yeast growth inh,WT yeast gro inh,RAM network inh,Yeast life ext
CCOC(=O)c1c(-c2ccc(OC)cc2)csc1NC(=O)CSc1nnc(C)c(=O)[nH]1,nt,-21,5,nt
CNC(=S)Nc1ccc(C23CC4CC(CC(C4)C2)C3)cc1,-7,68*,1,-4
COc1ccc(C(=O)/C=C/c2cn(CC(O)CN3CCOCC3)c3ccccc23)cc1 (centres undefined),-12,8,-1,-6
CN=C1SC(CC(=O)Nc2c(C)cccc2C)C(=O)N1/N=C/c1cccs1 (centres undefined),-27,5,2,-4
N#Cc1c(NC(=O)CCn2cnc3ccccc3c2=O)oc(-c2ccccc2)c1-c1ccccc1,-71,11,8,-10
COc1cc(NC(=S)NC(=O)C(C)C)ccc1NC(=O)c1cc2ccccc2o1,nt,18,9.5*,nt
O=C(CCSc1ccc(Cl)cc1)NC12CC3CC(CC(C3)C1)C2,-44,83*,3,25
COc1ccc(N2CCN(C(=O)C(Cc3ccccc3)n3cccc3)CC2)cc1 (centres undefined),-23,18,3,3
CN1CCN(C(=O)c2ccc3c(=O)n(Cc4ccco4)c(=S)[nH]c3c2)CC1,-66,-4,0,-11
O=c1c2c([N+](=O)[O-])cc([N+](=O)[O-])cc2sn1-c1ccc(Br)cc1,45*,58,2,-5
O=C(Oc1cccc2cccnc12)c1ccco1,-12,-19,-2,nt
COCc1cc(C)nc(OCC(=O)N/N=C/c2ccc(C)o2)c1C#N,nt,8,0,nt
O=[N+]([O-])c1cc(Cl)ccc1N1CCN(c2ccccc2O)CC1,nt,75*,0,nt
COC(=O)c1ccc(C(NC(=O)OCc2ccccc2)/C(F)=C/[C@@H](C)C(=O)NCc2ccc(OC)c(OC)c2)cc1 (some centres undefined),-21,3,0,1
COc1ccc(N(C(C)C(=O)N/N=C/c2cccnc2)S(C)(=O)=O)cc1 (centres undefined),nt,4,0,nt
N#Cc1ccccc1NC(=O)c1ccc2c(Cl)c3c(nc2c1)CCCC3,45*,32,1,-2
CCC(CC)C(=O)c1c[nH]c(C(=O)NCCCN2CCOCC2)c1,-31,82*,1,-11
O=C(CSc1ncnc2c(-c3ccc(Cl)cc3)nsc12)c1ccccc1,-44,78*,6,1
O=C(CSc1nnc(-c2ccccc2Br)o1)Nc1cccc2ccccc12,-33,-5,5,-3
Cc1ccc(C(=O)COc2ccccc2N2C(=O)c3ccccc3C2=O)cc1,-20,0,8.8*,1
CCOc1cc(/C=C/c2ccc3cccc([N+](=O)[O-])c3n2)ccc1O,-31,26,1,-7
Cc1c(Cl)cccc1NC(CC(=O)c1ccccc1)C(=O)OCC(=O)c1cccs1 (centres undefined),6,3,3,-3
N#CC(C#N)=Cc1cc2ccccc2nc1N1CCCCC1,-24,-27,1,36*
CCN(CC)c1cnn(C/C(=N\OC)c2ccc(Cl)cc2)c(=O)c1Br,26,8,2,-2
Cc1cc(=O)oc2cc(OC(=O)CCCCCN3C(=O)c4ccccc4C3=O)ccc12,-50,-3,6,32*
SMILES,Yeast growth inh,WT yeast gro inh,RAM network inh,Yeast life ext
CS(=O)(=O)CCC(C(=O)OCC(=O)c1ccc(Cl)cc1)N1C(=O)c2ccccc2C1=O (centres undefined),-13,-5,0,-7
Cn1cc(/C=C2\SC(=O)NC2=S)c2ccccc21,nt,2,10*,nt
CC(=O)Oc1ccc2c(=O)c(N3C(=O)c4ccccc4C3=O)c(C)oc2c1,-39,-36,1,28*
COC(=O)C(Cc1ccc(OC(=O)c2ccccc2C)cc1)N1Cc2ccccc2C1=O (centres undefined),-67,21,8.9*,-2
Fc1ccccc1NC(=S)Nc1ccc(Br)cc1,-30,62*,1,-5
O=C(c1ccco1)n1nc(-c2ccc(Cl)cc2)nc1NCc1ccco1,-73,0,9.4*,7
O=C(CSc1ccc(-c2ccccc2)nn1)NCc1ccco1,-9,12,0,nt

# Screening data from PubChem BioAssay.
